20 compounds from ChEMBL document CHEMBL2016480, “Structure-based ligand design of novel bacterial RNA polymerase inhibitors” (ACS Med Chem Lett, 2011) can be followed below.

pIC50: −log10 of the molar value. Bounds are passed on as bounds.

The subject of experiment [1] is Escherichia coli. Briefly: Antibacterial activity against kanamycin-resistant,acrAB::Tn903 deficient Escherichia coli SM1411 expressing lacI3, lacZ118, proB, trp, nalA, rpsL. In kind it is functional.
Experiment [2] has as its system Escherichia coli. Briefly: Antibacterial activity against Escherichia coli 1411 expressing lacI3, lacZ118, proB, trp, nalA, rpsL. In kind it is functional. Put shortly: (§1)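 MICs by standard susceptibility testing per British Society for Antimicrobial Chemotherapy guidelines, run in triplicate. For the PMBN lines, tests were repeated with polymyxin B nonapeptide added as an outer-membrane permeabilizer.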

Experiment [3] relates to Staphylococcus aureus. The experiment can be described thus: Antibacterial activity against Staphylococcus aureus SH1000 expressing rsbU gene in the presence of polymyxin B nonapeptide. The experiment is classed as functional. Put shortly: as §1
Experiment [4] relates to Saccharomyces cerevisiae. The experiment can be described thus: Inhibition of yeast RNA polymerase 2 at 100 uM. Put shortly: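 Selectivity assay against yeast RNA polymerase II. Activity was reported as percentage inhibition at 100 μM compound.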
Experiment [5] can be described thus: Inhibition of malate dehydrogenase at 100 uM. A digest of the protocol:
(§2)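 Counter-screens for promiscuous inhibition using malate dehydrogenase and chymotrypsin enzyme assays. Activity was reported as percentage inhibition at 100 μM compound.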

The nature of experiment [6]: Inhibition of chymotrypsin at 100 uM. A digest of the protocol: as §2
Experiment [7] concerns Escherichia coli. Briefly: Antibacterial activity against Escherichia coli 1411 expressing lacI3, lacZ118, proB, trp, nalA, rpsL in the presence of polymyxin B nonapeptide. In kind it is functional. Put shortly: as §1
The test system of experiment [8] is Bacillus subtilis. The experiment can be described thus: Antibacterial activity against Bacillus subtilis 1S34 in the presence of polymyxin B nonapeptide. In kind it is functional. A digest of the protocol: as §1
Experiment [9] relates to Staphylococcus aureus. Briefly: Antibacterial activity against Staphylococcus aureus SH1000 expressing rsbU gene. The experiment is classed as functional. Put shortly: as §1
A short description of experiment [10]: Inhibition of Escherichia coli DNA dependent RNA polymerase after 2 hrs by SYBR Green-based spectrophotometric analysis. A digest of the protocol: (§3)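 In vitro transcription assay with E. coli RNA polymerase on a Kool NC-45 RNAP template. Activity was reported as IC50 or as percentage inhibition at 100 μM compound.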
Experiment [11] concerns Bacillus subtilis. The experiment can be described thus: Antibacterial activity against Bacillus subtilis 1S34. The experiment is classed as functional. A digest of the protocol: as §1
The subject of experiment [12] is Escherichia coli. The experiment can be described thus: Antibacterial activity against kanamycin-resistant,acrAB::Tn903 deficient Escherichia coli SM1411 expressing lacI3, lacZ118, proB, trp, nalA, rpsL in the presence of polymyxin B nonapeptide. The experiment is classed as functional.
Experiment [13] relates to Escherichia coli. Briefly: Inhibition of Escherichia coli DNA dependent RNA polymerase at 100 uM after 2 hrs by SYBR Green-based spectrophotometric analysis. Put shortly: as §3

One may read the MIC as the lowest concentration that inhibits growth of the organism. The inhibition is the percentage by which the read-out fell short of the control. In general, pIC50 refers to −log10 of the IC50, conventionally taken in molar units. As to `N#Cc1ccc(C(=O)Nc2ccc(-n3cncn3)nc2)cc1`, the MIC in experiment [1], in experiment [2], in experiment [3], in [7], in [8] and in [9] was greater than 256 µg/mL each time. Besides, the MIC in experiment [11] and in experiment [12] was greater than 256 µg/mL each time. Moreover, the inhibition in experiment [4] came to 12%; in experiment [5] it was 0%; in [6], 0%. The same compound showed a pIC50 in [10] of 5.00.

Regarding `NS(=O)(=O)c1ccc(C(=O)Nc2cccnc2)cc1`, the MIC in experiment [1], in [2], in experiment [3], in [7], in experiment [8] and in experiment [9] was greater than 256 µg/mL throughout. The MIC in experiment [11] and in experiment [12] was greater than 256 µg/mL throughout. Besides, the inhibition in experiment [13] came out at 0%.

`O=C(Nc1ccc(-n2cncn2)nc1)c1ccc(C(F)(F)F)cc1`: the MIC in experiment [1], in experiment [2], in experiment [3], in [7], in experiment [8] and in experiment [9] was greater than 256 µg/mL in each case. For the same compound, the MIC in experiment [11] and in experiment [12] was greater than 256 µg/mL throughout. For the same compound, the inhibition in [13] came out at 5.9%.

Turning to `NS(=O)(=O)c1ccc(C(=O)Nc2ccc(-c3ccccc3)nc2)cc1`, the MIC in experiment [1], in experiment [2], in [3], in experiment [7], in [8] and in experiment [9] was greater than 256 µg/mL each time. In addition, the MIC in experiment [11] and in [12] was greater than 256 µg/mL throughout. The inhibition in [13] was determined as 32.9%.

As to `NS(=O)(=O)c1ccc(C(=O)Nc2ccc(N3CCCC3)nc2)cc1`, the MIC in experiment [1], in experiment [2], in experiment [3], in experiment [7], in experiment [8] and in [9] was greater than 256 µg/mL throughout. Further, the MIC in [11] and in [12] was greater than 256 µg/mL each time. The compound also returned an inhibition in experiment [13] of 17.9%.

Regarding `NS(=O)(=O)c1ccc(C(=O)Nc2cnc3ccccc3c2)cc1`, the MIC in experiment [1], in [2], in experiment [3], in experiment [7], in experiment [8] and in experiment [9] was greater than 256 µg/mL throughout. The MIC in experiment [11] and in experiment [12] was greater than 256 µg/mL throughout. Moreover, the inhibition in [13] came to 0%.

On to `NS(=O)(=O)c1ccc(C(=O)Nc2ccc(OCc3ccccn3)nc2)cc1`, for which the MIC in [1], in experiment [2], in [3], in experiment [7], in experiment [8] and in experiment [9] was greater than 256 µg/mL in each case. Besides, the MIC in experiment [11] and in [12] was greater than 256 µg/mL throughout. The pIC50 in [10] was 3.82.

In the case of `NC(=O)c1ccc(C(=O)Nc2ccc(-n3cncn3)nc2)cc1`, the MIC in experiment [1], in experiment [2], in experiment [3], in experiment [7], in [8] and in experiment [9] was greater than 256 µg/mL throughout. The MIC in [11] and in [12] was greater than 256 µg/mL each time. Moreover, the inhibition in experiment [4] is 5.2%; in [5], 0%; in experiment [6] it was 1.5%. Also, the pIC50 in [10] was 5.00.

Regarding `CS(=O)(=O)c1ccc(C(=O)Nc2ccc(-n3cncn3)nc2)cc1`, the minimum inhibitory concentration (MIC) in experiment [1], in [2], in experiment [3], in experiment [7], in experiment [8] and in [9] was greater than 256 µg/mL each time. The MIC in experiment [11] and in experiment [12] was greater than 256 µg/mL in each case. The compound further had an inhibition in experiment [13] of 0%.

Turning to `N#Cc1ccc(C(=O)Nc2cnc3ccccc3c2)cc1`, the minimum inhibitory concentration (MIC) in [1], in experiment [2], in experiment [3], in experiment [7], in experiment [8] and in experiment [9] was greater than 256 µg/mL throughout. Besides, the MIC in experiment [11] and in [12] was greater than 256 µg/mL each time. Also, in experiment [13], the inhibition was 0%.

In the case of `NS(=O)(=O)c1ccc(C(=O)Nc2ccc(-n3cncn3)nc2)cc1`, the MIC in experiment [1], in [2], in [3], in experiment [7], in experiment [8] and in experiment [9] was greater than 256 µg/mL in each case. Besides, the minimal inhibitory concentration (MIC) in [11] and in experiment [12] was greater than 256 µg/mL in each case. Besides, the results for the inhibition in experiment [4], in [5] and in [6] were 9.3%, 1.4% and 0.6%, respectively. This compound also showed a pIC50 in experiment [10] of 4.86.

Regarding `COC(=O)c1ccc(C(=O)Nc2ccc(-n3ccnc3)nc2)cc1`, the minimal inhibitory concentration (MIC) in experiment [1], in experiment [2], in experiment [3], in experiment [7], in experiment [8] and in [9] was greater than 256 µg/mL throughout. The MIC in [11] and in experiment [12] was greater than 256 µg/mL in each case. Besides, the inhibition in experiment [13] amounted to 0%.

For `NS(=O)(=O)c1ccc(C(=O)Nc2ccc(N3CCOCC3)nc2)cc1`, the MIC in experiment [1], in [2], in experiment [3], in [7], in [8] and in [9] was greater than 256 µg/mL in each case. Besides, the MIC in experiment [11] and in experiment [12] was greater than 256 µg/mL throughout. Also, the inhibition in experiment [13] turned out to be 0%.

Turning to `NS(=O)(=O)c1ccc(C(=O)Nc2ccc(-c3ccco3)nc2)cc1`, the MIC in experiment [1], in experiment [2], in experiment [3], in [7], in [8] and in experiment [9] was greater than 256 µg/mL throughout. Moreover, the MIC in experiment [11] and in experiment [12] was greater than 256 µg/mL each time. Further, the inhibition in experiment [13] was 12.9%.

`O=C(O)c1ccc(C(=O)Nc2ccc(-n3ccnc3)nc2)cc1`: the MIC in [1], in experiment [2], in experiment [3], in [7], in [8] and in experiment [9] was greater than 256 µg/mL throughout. In addition, the MIC in [11] and in [12] was greater than 256 µg/mL in each case. In experiment [13], the inhibition stood at 0%.

For the compound `N#Cc1ccc(C(=O)Nc2ccc(-c3ccccc3)nc2)cc1`, the MIC in [1], in experiment [2], in [3], in experiment [7], in experiment [8] and in experiment [9] was greater than 256 µg/mL in each case. The MIC in experiment [11] and in experiment [12] was greater than 256 µg/mL throughout. Also, the inhibition in experiment [13] was 10.9%.

Consider `N#Cc1ccc(C(=O)Nc2ccc(-n3ccnc3)nc2)cc1`, for which the MIC in experiment [1], in experiment [2], in [3], in experiment [7], in [8] and in experiment [9] was greater than 256 µg/mL throughout. In addition, the MIC in experiment [11] and in experiment [12] was greater than 256 µg/mL each time. In addition, the inhibition in experiment [4] was determined as 17.6%; in experiment [5] it was 0.6%; in experiment [6], 1.8%. Further, in [10], the pIC50 is 5.14.

For the compound `O=C(Nc1ccc(-n2cncn2)nc1)c1ccccc1`, the MIC in [1], in experiment [2], in experiment [3], in [7], in experiment [8] and in experiment [9] was greater than 256 µg/mL each time. Moreover, the MIC in [11] and in experiment [12] was greater than 256 µg/mL each time. This compound also gave an inhibition in experiment [13] of 0%.

In the case of `NS(=O)(=O)c1ccc(NC(=O)c2ccc(-n3cncn3)nc2)cc1`, the MIC in [1], in experiment [2], in experiment [3], in experiment [7], in experiment [8] and in experiment [9] was greater than 256 µg/mL in each case. For the same compound, the MIC in experiment [11] and in experiment [12] was greater than 256 µg/mL throughout. In experiment [13], this compound came in with an inhibition of 0%.

As for `NC(=O)c1ccc(C(=O)Nc2ccc(-n3ccnc3)nc2)cc1`, the minimal inhibitory concentration (MIC) in experiment [1], in experiment [2], in [3], in experiment [7], in [8] and in [9] was greater than 256 µg/mL each time. Further, the MIC in [11] and in experiment [12] was greater than 256 µg/mL throughout. In addition, the inhibition in experiment [4] amounted to 10.5%; in experiment [5] it was 0%; in experiment [6], 0.1%. In experiment [10], this compound had a pIC50 of 4.92.
